Measurements taken from ChEMBL document CHEMBL4229360, “Antimalarial agents against both sexual and asexual parasites stages: structure-activity relationships and biological studies of the Malaria Box compound 1-[5-(4-bromo-2-chlorophenyl)furan-2-yl]-N-[(piperidin-4-yl)methyl]methanamine (MMV019918) and analogues” (Eur J Med Chem, 2018).

What was measured:
[1] = system: Plasmodium falciparum; test: Gametocytocidal activity against Plasmodium falciparum 3D7 elo1-pfs16-CBG99 late-stage (4 to 5) gametocytes assessed as inhibition of parasite viability after 72 hrs by luciferase reporter assay; type: functional, organism-based; conditions: 3D7 elo1-pfs16-CBG99, 72 h
Procedure, shortened: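 Transgenic 3D7elo1-pfs16-CBG99 gametocytes express CBG99 luciferase from the pfs16 promoter. Stage IV–V gametocytes (Giemsa-checked) were exposed at day 8–10 after NAG addition to serial dilutions in complete medium for 72 h. Samples at 2% haematocrit were then mixed 1:1 with D-luciferin (1 mM, pH 5.5 citrate) for 10 min and luminescence was read. IC50 came from non-linear regression, mean of ≥3 experiments in duplicate.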

[2] = system: Plasmodium falciparum; test: Antiplasmodial activity against chloroquine-resistant Plasmodium falciparum W2 after 72 hrs by lactate dehydrogenase assay; type: functional, organism-based; conditions: W2, 72 h
Procedure, shortened: (§1)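 Asynchronous blood-stage cultures at 1–1.5% parasitemia and 1% final hematocrit in human A+ RBCs, RPMI 1640 with 1% AlbuMax, hypoxanthine, HEPES and glutamine. Serial dilutions from DMSO stocks, final DMSO <1%. Incubated 72 h at 37 °C under 1% O₂/5% CO₂. IC50 is the mean of ≥3 experiments in duplicate.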

[3] = system: Plasmodium falciparum; test: Antiplasmodial activity against chloroquine-sensitive Plasmodium falciparum D10 after 72 hrs by lactate dehydrogenase assay; type: functional, organism-based; conditions: D10, 72 h; procedure, shortened: as §1
[4] = system: Plasmodium falciparum; test: Gametocytocidal activity against Plasmodium falciparum NF54 HGL gametocytes assessed as inhibition of parasite viability after 72 hrs by ONE-Glo reagent based luminescence assay; type: functional, organism-based
Procedure, shortened: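 NF54 gametocytes raised in 5% haematocrit RPMI1640/10% human serum, with 50 mM NAG on days 4–9. Mainly stage IV gametocytes isolated on day 11 by Percoll gradient and seeded at 5000 cells/well, final DMSO 0.1%. Incubated 72 h at 37 °C, 3% O2, 4% CO2; viability by ONE-Glo luminescence.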

[5] = system: Plasmodium falciparum; test: Antiplasmodial activity against asexual blood stage Plasmodium falciparum NF54 after 72 hrs by SYBR green-based fluorometric analysis; type: functional, organism-based; conditions: NF54, 72 h
Procedure, shortened: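 Asexual NF54 seeded at 0.83% parasitaemia, 1.5% haematocrit, in RPMI1640 with 10% human serum. Serial dilutions, final DMSO 0.1%. Incubated 72 h at 37 °C under 3% O2, 4% CO2, then read by SYBR Green fluorescence.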

[6] = Cytotoxicity against mouse NIH/3T3 cells after 24 hrs by neutral red uptake assay; type: cell-based, NIH3T3; conditions: read-out: TC50
Procedure, shortened: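 NIH3T3 cells exposed for 24 h; viability by neutral red uptake. Mean of three experiments, six replicates each.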

[7] = system: Plasmodium falciparum; test: Gametocytocidal activity against Plasmodium falciparum late stage gametocytes; type: functional, organism-based
[8] = system: Plasmodium falciparum; test: Antiplasmodial activity against Plasmodium falciparum asexual stage forms; type: functional, organism-based
[9] = Cardiotoxicity in Langendorff perfused Wistar rat heart assessed as cycle length interval time at 3 uM by electrocardiography (reference value: 217.15 to 242.23 milliseconds); type: toxicity, tissue-based
[10] = Cardiotoxicity in Langendorff perfused Wistar rat heart assessed as frequency of heart rate at 1 uM by electrocardiography (reference value: 247.05 to 275.90 bpm); type: toxicity, tissue-based
[11] = biological target: CaV1.2 channel (Rattus norvegicus, UniProt P22002); test: Inhibition of CaV1.2 channel in rat tail artery myocytes assessed as reduction in Ba2+ current at 10 uM at -50 mV holding potential by whole-cell patch-clamp assay; type: cell-based
Procedure, shortened: (§2)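 Freshly isolated rat tail artery smooth muscle cells (collagenase digestion), whole-cell patch clamp at 20–22 °C. External solution: 5 mM Ba2+, 30 mM TEA; Cs+-based internal solution, pH 7.4. Currents from 250-ms pulses to 0 mV from Vh −50 mV at 0.067 Hz, after 7–10 min stabilisation. Leak corrected with 10 μM nifedipine. Peak current as % of control; n = 3–6 cells from ≥3 animals.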

[12] = Cardiotoxicity in Langendorff perfused Wistar rat heart assessed as QTc interval time at 10 uM by electrocardiography (reference value: 76.45 to 80.07 milliseconds); type: toxicity, tissue-based
[13] = Cardiotoxicity in Langendorff perfused Wistar rat heart assessed as PQ interval time at 1 uM by electrocardiography (reference value: 41.13 to 42.63 milliseconds); type: toxicity, tissue-based
[14] = Cardiotoxicity in Langendorff perfused Wistar rat heart assessed as frequency of heart rate at 10 uM by electrocardiography (reference value: 247.05 to 275.90 bpm); type: toxicity, tissue-based
[15] = Cardiotoxicity in Langendorff perfused Wistar rat heart assessed as cycle length interval time at 0.1 uM by electrocardiography (reference value: 217.15 to 242.23 milliseconds); type: toxicity, tissue-based
[16] = biological target: hERG (KCNH2) (Homo sapiens, UniProt Q12809); test: Inhibition of human ERG at 50 uM
[17] = system: Plasmodium falciparum; test: Antiplasmodial activity against Plasmodium falciparum sexual stage forms; type: functional, organism-based
[18] = Cardiotoxicity in Langendorff perfused Wistar rat heart assessed as frequency of heart rate at 3 uM by electrocardiography (reference value: 247.05 to 275.90 bpm); type: toxicity, tissue-based
[19] = Cardiotoxicity in Langendorff perfused Wistar rat heart assessed as QTc interval time at 0.1 uM by electrocardiography (reference value: 76.45 to 80.07 milliseconds); type: toxicity, tissue-based
[20] = system: Plasmodium falciparum; test: Antiplasmodial activity against gametocytes of Plasmodium falciparum NF54 infected in Anopheles stephensi mosquitoes after 24 hrs by standard membrane feeding assay; type: functional, organism-based; conditions: NF54, 24 h
[21] = Cardiotoxicity in Langendorff perfused Wistar rat heart assessed as QRS interval time at 3 uM by electrocardiography (reference value: 13.31 to 14.35 milliseconds); type: toxicity, tissue-based
[22] = Cardiotoxicity in Langendorff perfused Wistar rat heart assessed as frequency of heart rate at 0.1 uM by electrocardiography (reference value: 247.05 to 275.90 bpm); type: toxicity, tissue-based
[23] = Cardiotoxicity in Langendorff perfused Wistar rat heart assessed as coronary perfusion pressure at 0.1 to 10 uM; type: toxicity, tissue-based
[24] = Cardiotoxicity in Langendorff perfused Wistar rat heart assessed as PQ interval time at 10 uM by electrocardiography (reference value: 41.13 to 42.63 milliseconds); type: toxicity, tissue-based
[25] = biological target: Voltage-dependent L-type calcium channel subunit alpha-1C (Rattus norvegicus, UniProt P22002); test: Inhibition of CaV1.2 channel in rat tail artery myocytes assessed as reduction in Ba2+ current at -50 mV holding potential by whole-cell patch-clamp assay; type: cell-based; conditions: rat; procedure, shortened: as §2
[26] = Cardiotoxicity in Langendorff perfused Wistar rat heart assessed as cycle length interval time at 1 uM by electrocardiography (reference value: 217.15 to 242.23 milliseconds); type: toxicity, tissue-based
[27] = Cardiotoxicity in Langendorff perfused Wistar rat heart assessed as PQ interval time at 3 uM by electrocardiography (reference value: 41.13 to 42.63 milliseconds); type: toxicity, tissue-based
[28] = Cardiotoxicity in Langendorff perfused Wistar rat heart assessed as QRS interval time at 0.1 uM by electrocardiography (reference value: 13.31 to 14.35 milliseconds); type: toxicity, tissue-based
[29] = Cardiotoxicity in Langendorff perfused Wistar rat heart assessed as reduction of left ventricular pressure; type: toxicity, tissue-based
[30] = Cardiotoxicity in Langendorff perfused Wistar rat heart assessed as QRS interval time at 10 uM by electrocardiography (reference value: 13.31 to 14.35 milliseconds); type: toxicity, tissue-based
[31] = Cardiotoxicity in Langendorff perfused Wistar rat heart assessed as PQ interval time at 0.1 uM by electrocardiography (reference value: 41.13 to 42.63 milliseconds); type: toxicity, tissue-based
[32] = biological target: T1, Phosphoethanolamine N-methyltransferase (Plasmodium falciparum) (UniProt Q8IDQ9); test: Inhibition of plasmodium falciparum phosphoethanolamine N-methyltransferase expressed in Escherichia coli assessed as remaining enzyme activity at 100 uM using phosphoethanolamine as substrate and [methyl-14C] SAM by radiochemical assay
T1 sequence (whole entry): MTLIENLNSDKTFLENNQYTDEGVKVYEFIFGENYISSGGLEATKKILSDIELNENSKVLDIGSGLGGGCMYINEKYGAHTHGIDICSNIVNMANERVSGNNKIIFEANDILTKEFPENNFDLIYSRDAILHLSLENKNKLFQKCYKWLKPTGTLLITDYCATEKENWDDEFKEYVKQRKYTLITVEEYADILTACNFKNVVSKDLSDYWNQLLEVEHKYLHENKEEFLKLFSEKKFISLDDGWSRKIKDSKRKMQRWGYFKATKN
Procedure, shortened: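 Recombinant PfPMT purified from E. coli, 2 μg per 100 μL reaction. Buffer 0.1 M HEPES-KOH pH 8.0, 2 mM Na2EDTA, 10% glycerol, 5% DMSO, with 30 μM SAM (100 nCi [methyl-14C]SAM) and 55 μM phosphoethanolamine; radiochemical read-out.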

[33] = Cardiotoxicity in Langendorff perfused Wistar rat heart assessed as QTc interval time at 3 uM by electrocardiography (reference value: 76.45 to 80.07 milliseconds); type: toxicity, tissue-based
[34] = Cardiotoxicity in Langendorff perfused Wistar rat heart assessed as QRS interval time at 1 uM by electrocardiography (reference value: 13.31 to 14.35 milliseconds); type: toxicity, tissue-based
[35] = Cardiotoxicity in Langendorff perfused Wistar rat heart assessed as cycle length interval time at 10 uM by electrocardiography (reference value: 217.15 to 242.23 milliseconds); type: toxicity, tissue-based
[36] = Cardiotoxicity in Langendorff perfused Wistar rat heart assessed as QTc interval time at 1 uM by electrocardiography (reference value: 76.45 to 80.07 milliseconds); type: toxicity, tissue-based

Sequence of hERG (KCNH2) (Q12809 whole entry): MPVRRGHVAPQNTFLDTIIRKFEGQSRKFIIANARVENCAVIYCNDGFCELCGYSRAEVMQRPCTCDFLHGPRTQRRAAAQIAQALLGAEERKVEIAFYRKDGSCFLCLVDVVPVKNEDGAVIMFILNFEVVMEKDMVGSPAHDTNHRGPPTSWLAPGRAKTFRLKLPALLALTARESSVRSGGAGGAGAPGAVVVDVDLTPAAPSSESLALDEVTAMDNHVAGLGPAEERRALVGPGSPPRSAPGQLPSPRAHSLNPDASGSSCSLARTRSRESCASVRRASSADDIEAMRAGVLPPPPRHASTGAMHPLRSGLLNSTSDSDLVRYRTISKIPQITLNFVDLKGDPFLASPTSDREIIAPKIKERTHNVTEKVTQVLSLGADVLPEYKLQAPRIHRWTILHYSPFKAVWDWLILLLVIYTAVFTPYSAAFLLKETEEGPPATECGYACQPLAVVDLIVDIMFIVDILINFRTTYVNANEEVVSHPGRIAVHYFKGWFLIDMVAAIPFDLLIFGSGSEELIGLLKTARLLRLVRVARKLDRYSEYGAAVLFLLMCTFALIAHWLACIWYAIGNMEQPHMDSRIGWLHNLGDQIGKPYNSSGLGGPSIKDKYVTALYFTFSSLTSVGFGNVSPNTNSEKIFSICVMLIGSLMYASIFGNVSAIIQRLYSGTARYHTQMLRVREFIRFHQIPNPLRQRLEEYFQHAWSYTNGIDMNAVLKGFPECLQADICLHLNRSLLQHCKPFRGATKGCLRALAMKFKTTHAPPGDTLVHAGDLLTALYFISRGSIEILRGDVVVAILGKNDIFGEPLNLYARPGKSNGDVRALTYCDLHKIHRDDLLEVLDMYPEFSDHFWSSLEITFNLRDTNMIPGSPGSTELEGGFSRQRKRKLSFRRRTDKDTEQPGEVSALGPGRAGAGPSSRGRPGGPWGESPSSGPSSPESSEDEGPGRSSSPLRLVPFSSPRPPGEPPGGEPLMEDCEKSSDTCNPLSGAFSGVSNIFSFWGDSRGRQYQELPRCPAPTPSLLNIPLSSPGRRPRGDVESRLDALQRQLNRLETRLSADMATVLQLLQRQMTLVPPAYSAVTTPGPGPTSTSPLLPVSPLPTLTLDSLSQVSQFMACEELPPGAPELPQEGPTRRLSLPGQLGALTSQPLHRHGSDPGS
Sequence of Voltage-dependent L-type calcium channel subunit alpha-1C (P22002 whole entry, the tested form may be a part): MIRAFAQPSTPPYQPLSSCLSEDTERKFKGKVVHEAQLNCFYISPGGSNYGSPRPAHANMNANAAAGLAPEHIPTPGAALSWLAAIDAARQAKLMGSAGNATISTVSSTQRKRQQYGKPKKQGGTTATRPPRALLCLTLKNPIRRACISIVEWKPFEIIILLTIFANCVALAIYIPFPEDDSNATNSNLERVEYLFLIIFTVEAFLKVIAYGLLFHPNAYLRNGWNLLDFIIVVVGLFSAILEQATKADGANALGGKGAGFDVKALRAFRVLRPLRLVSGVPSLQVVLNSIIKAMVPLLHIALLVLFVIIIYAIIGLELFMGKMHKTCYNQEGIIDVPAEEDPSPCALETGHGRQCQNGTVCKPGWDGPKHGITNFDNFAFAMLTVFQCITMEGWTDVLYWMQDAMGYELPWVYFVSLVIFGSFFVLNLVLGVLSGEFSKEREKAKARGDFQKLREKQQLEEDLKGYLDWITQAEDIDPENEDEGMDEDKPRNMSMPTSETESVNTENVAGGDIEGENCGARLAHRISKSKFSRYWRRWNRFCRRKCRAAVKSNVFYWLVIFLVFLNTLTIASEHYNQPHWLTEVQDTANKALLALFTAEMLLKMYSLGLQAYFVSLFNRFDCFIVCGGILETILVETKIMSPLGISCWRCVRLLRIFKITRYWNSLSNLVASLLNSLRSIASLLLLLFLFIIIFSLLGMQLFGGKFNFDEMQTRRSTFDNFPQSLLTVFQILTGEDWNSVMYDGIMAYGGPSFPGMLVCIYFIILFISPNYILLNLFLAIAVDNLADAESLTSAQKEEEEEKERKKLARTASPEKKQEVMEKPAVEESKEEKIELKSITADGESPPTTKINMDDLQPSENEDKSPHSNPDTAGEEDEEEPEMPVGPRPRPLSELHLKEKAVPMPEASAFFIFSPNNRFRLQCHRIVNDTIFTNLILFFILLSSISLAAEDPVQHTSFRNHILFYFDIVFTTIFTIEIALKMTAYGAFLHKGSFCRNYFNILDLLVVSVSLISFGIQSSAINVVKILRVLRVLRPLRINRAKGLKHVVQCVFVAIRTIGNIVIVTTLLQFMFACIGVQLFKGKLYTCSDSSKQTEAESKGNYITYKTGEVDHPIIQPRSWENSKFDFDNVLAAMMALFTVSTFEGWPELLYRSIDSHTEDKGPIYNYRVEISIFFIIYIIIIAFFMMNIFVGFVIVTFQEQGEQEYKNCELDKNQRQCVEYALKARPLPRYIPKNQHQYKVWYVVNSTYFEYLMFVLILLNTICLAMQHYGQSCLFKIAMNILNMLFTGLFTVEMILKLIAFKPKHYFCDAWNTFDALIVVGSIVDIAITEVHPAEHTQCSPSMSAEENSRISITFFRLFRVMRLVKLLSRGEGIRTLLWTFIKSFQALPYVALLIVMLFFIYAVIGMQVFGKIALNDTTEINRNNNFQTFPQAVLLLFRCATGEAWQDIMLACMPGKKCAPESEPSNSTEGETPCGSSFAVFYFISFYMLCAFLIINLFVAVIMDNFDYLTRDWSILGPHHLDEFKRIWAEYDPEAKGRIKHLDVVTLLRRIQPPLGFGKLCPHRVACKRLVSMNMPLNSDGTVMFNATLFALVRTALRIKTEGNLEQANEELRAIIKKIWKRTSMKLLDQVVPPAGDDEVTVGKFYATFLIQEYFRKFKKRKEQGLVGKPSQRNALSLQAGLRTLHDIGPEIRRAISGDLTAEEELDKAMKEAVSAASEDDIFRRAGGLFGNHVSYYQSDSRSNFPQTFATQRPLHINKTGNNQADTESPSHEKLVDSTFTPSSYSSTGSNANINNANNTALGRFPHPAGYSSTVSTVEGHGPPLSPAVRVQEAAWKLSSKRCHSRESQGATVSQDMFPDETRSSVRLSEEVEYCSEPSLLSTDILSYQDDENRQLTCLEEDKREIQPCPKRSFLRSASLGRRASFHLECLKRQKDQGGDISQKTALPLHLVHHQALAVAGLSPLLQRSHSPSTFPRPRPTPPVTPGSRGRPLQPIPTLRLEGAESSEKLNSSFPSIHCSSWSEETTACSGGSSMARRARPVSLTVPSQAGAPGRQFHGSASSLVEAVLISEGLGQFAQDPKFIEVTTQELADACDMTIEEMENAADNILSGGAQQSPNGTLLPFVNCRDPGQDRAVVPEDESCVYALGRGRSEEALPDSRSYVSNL
Sequence of CaV1.2 channel (P22002 whole entry): as the sequence (P22002 whole entry, the tested form may be a part) above

`FC(F)(F)c1ccc(-c2cccc(CNCC3CCNCC3)n2)cc1` showed an IC50 [1] of 4 µM, an IC50 [2] of 3.4 µM and an IC50 [3] of 0.46 µM.

For `Clc1cc(Br)ccc1-c1ccc(CNCC2CCNCC2)s1`, the IC50 [4] was 0.02 µM, the IC50 [1] was 0.85 µM and the IC50 [2] was 2.2 µM. For the same compound, the IC50 [5] was 0.28 µM, the IC50 [3] was 0.73 µM and the CC50 at 24 h [6] was under 5 µM.

`Clc1cc(Br)ccc1-c1ccc(CNCC2CCNCC2)o1` showed an IC50 [1] of 1.2 µM, an IC50 [7] of under 1 µM and an IC50 [8] of under 1 µM. It also gave a Time [9] of 233.9 ms, an Activity [10] of 258.35 bpm and an inhibition at 10 µM [11] of 57%. It also gave a Time [12] of 80.99 ms, an IC50 [2] of 2.3 µM and a Time [13] of 42.5 ms. For the same compound, the Activity [14] was 222.74 bpm, the Time [15] was 235.08 ms and the inhibition at 50 µM [16] was 83%. The IC50 [17] was under 1 µM, the Activity [18] was 257.71 bpm and the Time [19] was 81.51 ms. The EC50 [20] was 0.07 µM, the Time [21] was 17.46 ms and the Activity [22] was 256.15 bpm. For the same compound, the Activity [23] was “Non-Toxic”, the Time [24] was 67.5 ms and the IC50 [3] was 0.77 µM. For the same compound, the “inhibition (INH)” value [25] was “Dose-dependent effect”, the Time [26] was 232.48 ms and the Time [27] was 47.9 ms. For the same compound, the Time [28] was 14.25 ms, the Activity [29] was “Dose-dependent effect” and the Time [30] was 23.75 ms. The Time [31] was 42.29 ms, the Activity [32] was 92% and the Time [33] was 82.1 ms. For the same compound, the Time [34] was 15.8 ms, the Time [35] was 272.57 ms and the Time [36] was 80.93 ms.

For `Clc1ccccc1-c1ccc(CNCC2CCNCC2)o1`, the IC50 [1] was 5.9 µM, the IC50 [2] was 4.3 µM and the IC50 [3] was 2.1 µM.

Compound `C[N+](C)(CCCNCc1ccc(-c2ccc(Cl)cc2Br)o1)Cc1ccccc1` has an IC50 [1] of 4.8 µM, an IC50 [2] of 0.66 µM and an IC50 [3] of 0.55 µM. The Activity [32] was 95.8%.

Compound `Clc1ccc(-c2nnc(CNCC3CCNCC3)[nH]2)cc1` has an IC50 [1] of over 13 µM, an IC50 [2] of over 13 µM and an IC50 [3] of over 13 µM.

`c1ccc(-c2ccc(CNCC3CCNCC3)o2)cc1` showed an IC50 [1] of 8.6 µM, an IC50 [2] of 9.1 µM and an IC50 [3] of 3.5 µM.

`Brc1ccc2cc(CNCC3CCNCC3)sc2c1` gave an IC50 [4] of 0.053 µM, an IC50 [1] of 1.4 µM and an IC50 [2] of 1.5 µM. It also gave an IC50 [5] of 0.73 µM and an IC50 [3] of 1 µM.

Compound `Clc1cc(-c2ccccc2)ccc1-c1ccc(CNCC2CCNCC2)o1` has an IC50 [1] of 1.4 µM, an IC50 [2] of 3 µM and an IC50 [3] of 1 µM. For the same compound, the CC50 at 24 h [6] was 5 µM.

Work on `FC(F)(F)c1ccc(-c2ccc(CNCC3CCNCC3)o2)cc1` yielded an IC50 [1] of 1.9 µM, an IC50 [2] of 1.5 µM and an IC50 [3] of 0.41 µM. It also gave a CC50 at 24 h [6] of 50 µM.

For `N#Cc1ccc(-c2ccc(CNCC3CCNCC3)o2)cc1`, the IC50 [1] was 18.4 µM, the IC50 [2] was 6.3 µM and the IC50 [3] was 1.1 µM. For the same compound, the Activity [32] was 73.2%.
